Experimental data: article PMC5598103 (Toxicology Reports, 2014)

Tests used:
[1] = target: T1, tissue non-specific alkaline phosphatase (TNAP) (Homo sapiens, UniProt P05186); assay: Alkaline phosphatase inhibition, spectrophotometric p-NPP assay; format: biochemical; conditions: for Ki: read-out: Ki ± SEM TNAP, pH 9.5, p-NPP substrate, SEM of 3 experiments
T1 sequence (P05186 18-524): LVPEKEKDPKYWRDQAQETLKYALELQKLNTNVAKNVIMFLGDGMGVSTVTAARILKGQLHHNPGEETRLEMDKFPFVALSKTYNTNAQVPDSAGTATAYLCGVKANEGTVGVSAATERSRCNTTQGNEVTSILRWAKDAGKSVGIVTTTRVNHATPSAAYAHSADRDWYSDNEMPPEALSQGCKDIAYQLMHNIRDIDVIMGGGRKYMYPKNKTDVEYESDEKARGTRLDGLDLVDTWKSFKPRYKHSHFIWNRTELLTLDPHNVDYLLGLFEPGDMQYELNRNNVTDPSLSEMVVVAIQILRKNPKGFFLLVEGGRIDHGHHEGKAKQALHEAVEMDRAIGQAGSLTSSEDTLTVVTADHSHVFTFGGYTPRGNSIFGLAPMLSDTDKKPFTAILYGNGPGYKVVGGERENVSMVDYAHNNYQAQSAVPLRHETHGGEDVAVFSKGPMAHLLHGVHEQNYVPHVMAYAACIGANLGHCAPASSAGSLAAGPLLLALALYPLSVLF
In short: (§1)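 Commercial enzyme (calf-intestinal CIAP; TNAP) diluted in pH 9.5 buffer of 50 mM Tris–HCl, 5 mM MgCl2, 0.1 mM ZnCl2 and 50% glycerol. Test compound was preincubated with enzyme in glycerol-free buffer at 37 °C for 10 min. 0.5 mM p-NPP solution was added, incubated 30 min, and p-nitrophenolate read at 405 nm. Screen at 0.1 mM used levamisole (TNAP) or L-phenylalanine (CIAP) as standards. Ki came from 3-fold serial dilutions, run in triplicate.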

HeLa cells = assay: Cytotoxicity by sulforhodamine B; format: cell-based, human; conditions: for Percent inhibition ± SEM at 0.1 μM on Hela cells / Percent inhibition ± SEM at 1 μM on Hela cells / Percent inhibition ± SEM at 10 μM on Hela cells: up to 48 h
In short: (§2)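 HeLa or vero cells were grown in RPMI-1640 with 2 mM L-glutamine, penicillin/streptomycin and 10% FBS at 37 °C, 5% CO2. Cells were seeded at 10^4 per well for 24 h, then exposed to 10, 1 or 0.1 μM test compound for up to 48 h, with vincristine and medium controls. Cells were fixed with cold TCA for 1 h and stained 30 min with 0.4% SRB in 1% acetic acid. Dye was solubilised in 10 mM Tris base and read at 490 nm minus 630 nm. Three experiments were run, each in triplicate.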

vero cells = assay: Cytotoxicity by sulforhodamine B; format: cell-based; conditions: for Percent inhibition ± SEM at 10 μM on vero cells: up to 48 h
In short: as §2

[2] = target: calf intestine alkaline phosphatase (CIAP); assay: Alkaline phosphatase inhibition, spectrophotometric p-NPP assay; format: biochemical; conditions: read-out: Ki ± SEM CIAP; pH 9.5, p-NPP substrate, SEM of 3 experiments
In short: as §1

Compound | inhibition at 100 µM ([1]; read-out: Percent inhibition of TNAP) [%] | inhibition at 10 µM (HeLa cells; Homo sapiens, HeLa, 48 h, read-out: Percent inhibition ± SEM at 10 μM on Hela cells) [%] | inhibition at 10 µM (vero cells; Chlorocebus sabaeus, Vero, 48 h, read-out: Percent inhibition ± SEM at 10 μM on vero cells) [%] | Percent inhibition ± SEM at 0.1 μM on Hela cells (HeLa cells) [%] | Percent inhibition ± SEM at 1 μM on Hela cells (HeLa cells) [%] | Percent inhibition ± SEM at 10 μM on Hela cells (HeLa cells) [%] | Percent inhibition ± SEM at 10 μM on vero cells (vero cells) [%] | Ki [1] [nM] | Ki [2] [nM]
c1ccc([C@H]2CN3CCSC3=N2)cc1 [Levamisole, reference compound] | 71 |  |  |  |  |  |  |  | 
CC[C@]1(O)C[C@H]2CN(CCc3c([nH]c4ccccc34)[C@@](C(=O)OC)(c3cc4c(cc3OC)N(C=O)[C@H]3[C@@](O)(C(=O)OC)[C@H](OC(C)=O)[C@]5(CC)C=CCN6CC[C@]43[C@@H]65)C2)C1 [VCN, vincristine, reference compound] |  | 72 ± 7 | 10 ± 4 |  |  |  |  |  | 
(NH4)14[NaP5W30O110]·31H2O |  |  |  | 54 ± 6 | 62 ± 13 | 74 ± 10 | 15 ± 6 | 1110 ± 36 | 921 ± 6
Na6[TeW6O24]·22H2O |  |  |  | 53 ± 12 | 62 ± 10 | 69 ± 10 | 16 ± 8 | 45.4 ± 11.3 | 520 ± 13
Na6[V10O28]·18H2O |  |  |  | 49 ± 11 | 57 ± 13 | 66 ± 15 | 16 ± 3 | 169 ± 21 | 79.1 ± 2.3
